Source: PubChem (Broad Institute)
T cruzi intra = blocks T. cruzi growth inside host cells; intracellular Trypanosoma cruzi in host cells, plate reader; AID 651903; activity score (inhibition), % at 5.01 µM; 22,000 tested, 4.9% active; in the data active = activity score above about 55%;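 note: parasites and compound incubated about four days before reading; 0% = median of neutral control wells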
INS-1E rescue = INS-1E beta cell protection from cytokine death; INS-1E cytokine-induced death, ATP luminescence, 48 h; normalised: neutral wells 0, positive control 100; protection from cytokine-induced ATP loss, % at 10 µM; 20,000 tested, 0.1% active;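 active = mean replicate protection from cytokine-induced ATP loss at least 50% and at least 75% of replicates each reaching 50%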
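Assay system: INS-1E rat cells / Quantity: 8000 cells per well / Medium: RPMI without phenol red, 5% FBS / Probe or stimulus: three-cytokine cocktail (IFN-γ, TNF-α, IL-1β) / Dosing: one compound concentration, pin transfer / Timing: 48 h co-treatment, 10 min post-lysis read / Technique: CellTiter-Glo luminescence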
A1 apoptosis 2 = blocks A1, raising caspase activity. MEF A1-2A-BIM cells, caspase-Glo luminescence, 3 h; percent of clofoctol response, DMSO zero. caspase activation, % (no concentration beside the values). 24,000 tested, under 10 active. AID 2465; in the data active = caspase activation above about 5.9%
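Test system – A1-2A-BIM-expressing MEF cells · Input – 2500 cells/well · Medium – RPMI-1640 growth medium with 10% FBS · Compound dosing – 50 nL pinned compound · Timing – 3 h compound exposure at 37 °C · Technique – Caspase-Glo luminescence (DEVD substrate) · Evaluation – Caspase-3/7 activity from luminescence increase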
* = called active by the depositor; · = not tested or not shown. The sample as a whole holds a higher share of hits than the screen did.

SMILES	T cruzi intra	INS-1E rescue	A1 apoptosis 2
C[C@H](CO)N1C[C@H](C)[C@@H](CN(C)Cc2ccc(Oc3ccccc3)cc2)Oc2c(NC(=O)Nc3ccc4c(c3)OCO4)cccc2C1=O	28	-46	·
C[C@H](CO)N1C[C@H](C)[C@@H](CN(C)Cc2ccc(Oc3ccccc3)cc2)Oc2ccc(NC(=O)Nc3ccc(C(F)(F)F)cc3)cc2C1=O	-4	-22	0
C[C@@H]1CN([C@H](C)CO)C(=O)c2cccc(NC(=O)Nc3ccccc3)c2O[C@H]1CN(C)Cc1ccc(C(=O)Nc2ccccc2N)cc1	76*	4	2
C[C@@H]1CN([C@@H](C)CO)C(=O)Cc2cc(NS(=O)(=O)c3ccc(Cl)cc3)ccc2O[C@H]1CN(C)Cc1ccc(Oc2ccccc2)cc1	·	·	1
C[C@@H]1CN([C@@H](C)CO)C(=O)c2cccc(NC(=O)Nc3ccc(F)cc3)c2O[C@H]1CN(C)Cc1ccc(C(=O)Nc2ccccc2N)cc1	73*	2	·
C[C@H]1CN([C@@H](C)CO)C(=O)c2cccc(NC(=O)c3cnccn3)c2O[C@H]1CN(C)Cc1ccc(C(=O)Nc2ccccc2N)cc1	67*	-21	1
COc1ccc(NC(=O)Nc2cccc3c2O[C@H](CN(C)Cc2ccc(C(F)(F)F)cc2)[C@@H](C)CN([C@@H](C)CO)C3=O)cc1	30	-20	·
COC(=O)CCCCCCC(=O)N/N=C/c1ccc(-c2cccc(Cl)c2)o1	27	5	-3
C[C@H]1CN([C@@H](C)CO)C(=O)Cc2cc(NC(=O)Nc3ccc(C(F)(F)F)cc3)ccc2O[C@@H]1CN(C)S(=O)(=O)c1ccccc1	-5	8	0
O=C(NO)c1cccc(C(=O)N/N=C/c2ccc(O)c(O)c2)c1	-28	1	0
C[C@H]1CN([C@@H](C)CO)C(=O)Cc2cc(NS(=O)(=O)c3ccc(Cl)cc3)ccc2O[C@@H]1CN(C)Cc1ccc(C(F)(F)F)cc1	72*	5	·
Cc1ccsc1/C=N\NC(=O)CCCCC(=O)NO	9	59*	·
COc1ccc(CN(C)C[C@@H]2Oc3c(NC(=O)c4nc5ccccc5s4)cccc3C(=O)N([C@@H](C)CO)C[C@H]2C)cc1	47	-15	-1
O=C(CCCCCCC(=O)Nc1ccccc1O)N/N=C/c1ccccc1	·	·	0
C[C@@H]1CCCCO[C@@H](CN(C)Cc2ccc(Cl)c(Cl)c2)[C@@H](C)CN([C@H](C)CO)C(=O)c2cc(NC(=O)CCC(F)(F)F)ccc2O1	63*	-32	·
C[C@@H]1CN([C@H](C)CO)C(=O)Cc2cc(N(C)C)ccc2O[C@@H]1CN(C)Cc1ccc2c(c1)OCO2	-23	-7	·
CC(C)(C)OC(=O)N1CCC[C@H]1/C=N/NC(=O)CCCCCCC(=O)Nc1ccccc1O	-3	6	·
O=C(CCCCCC(=O)Nc1ccccc1O)N/N=C\c1cccnc1Br	-1	-7	·
COc1cc(/C=N/NC(=O)c2ccccc2O)c([N+](=O)[O-])cc1OC	0	-68	0
C[C@@H]1CN([C@@H](C)CO)C(=O)c2cc(NC(=O)Cc3ccccc3)ccc2O[C@@H]1CN(C)Cc1ccc(C(F)(F)F)cc1	0	·	0
C[C@@H]1CN([C@H](C)CO)C(=O)Cc2cc(NS(=O)(=O)c3ccc(F)cc3)ccc2O[C@@H]1CN(C)Cc1ccc(-c2ccccc2)cc1	68*	-25	·
Cc1ccc(S(=O)(=O)Nc2cccc3c2O[C@H](CN(C)Cc2ccc(Oc4ccccc4)cc2)[C@@H](C)CN([C@@H](C)CO)C3=O)cc1	24	0	·
COc1ccc(S(=O)(=O)N(C)C[C@H]2Oc3ccc(NC(=O)Nc4ccc(C(F)(F)F)cc4)cc3CC(=O)N([C@H](C)CO)C[C@@H]2C)cc1	·	·	2
C[C@H](CO)N1C[C@H](C)[C@H](CN(C)Cc2ccc(Cl)c(Cl)c2)Oc2c(NC(=O)c3nc4ccccc4s3)cccc2C1=O	60*	-41	-1
CN1C(=O)N[C@@H]2c3ccccc3O[C@@]1(C)[C@@H]2CO[Si](C)(C)C(C)(C)C	·	·	-1
CC(C)=CCC[C@H](C)C/C=N/NC(=O)CCCCCCC(=O)NO	·	·	1
C[C@H](CO)N1C[C@H](C)[C@@H](CN(C)Cc2ccc(C(=O)Nc3ccccc3N)cc2)Oc2c(NC(=O)c3cnccn3)cccc2C1=O	75*	-5	0
C[C@@H]1CN([C@H](C)CO)C(=O)c2cccc(NC(=O)Nc3ccc4c(c3)OCO4)c2O[C@H]1CN(C)Cc1ccc(Oc2ccccc2)cc1	31	-10	-2
C[C@@H]1CN([C@H](C)CO)C(=O)c2cccc(NC(=O)c3ccncc3)c2O[C@@H]1CN(C)CC1CCCCC1	12	-11	0
C[C@H]1CN([C@@H](C)CO)C(=O)c2cc(NS(=O)(=O)c3ccccc3)ccc2O[C@H]1CN(C)Cc1ccc(C(F)(F)F)cc1	62*	·	·
